According to ChEMBL document CHEMBL1139409, “Pestalachlorides A-C, antifungal metabolites from the plant endophytic fungus Pestalotiopsis adusta” (Bioorg Med Chem, 2008):
pIC50: −log10 of the molar value. ≈ marks a conversion by molar mass, not a printed value.

Columns and labels:
Format in all cases: functional, organism-based
[1] = test system: Verticillium albo-atrum; experiment: Antifungal activity against Verticillium albo-atrum by Almar blue assay
In short: (§1)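 Plant pathogen strains from CGMCC, maintained on potato dextrose agar; inocula from broth cultures grown 25 °C for 48 h, final suspension 1 × 10^4 hyphae/mL. Samples from 10 mg/mL DMSO stock, serially diluted, in triplicate, with alamar blue indicator; incubated 28 °C for 48 h, fluorescence read at Ex/Em 544/590 nm. Inhibition rate plotted against concentration to give IC50 and MIC; NCCLS-based method.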

[2] = test system: Fusarium graminearum; experiment: Antifungal activity against Gibberella zeae by Almar blue assay; in short: as §1
[3] = test system: Fusarium culmorum; experiment: Antifungal activity against Fusarium culmorum by Almar blue assay; in short: as §1

Structure (SMILES)	pIC50 [1]	MIC [1] [µM]	pIC50 [2]	MIC [2] [µM]	pIC50 [3]	MIC [3] [µM]
COc1c(Cl)c(C)c(Cl)c(O)c1C1NC(=O)c2c(O)cc(O)c(CC=C(C)C)c21 (racemic) [PESTALACHLORIDE A]	4.23	114 (≈ 50.1 µg/mL)	4.26	114 (≈ 50.1 µg/mL)	6.05	7.2 (≈ 3.16 µg/mL)
COc1c(Cl)c(C)c(Cl)c2c1[C@H]1c3c(C=O)c(O)cc(O)c3C[C@@H]1C(C)(C)O2 (racemic) [PESTALACHLORIDE C]	< 3.93	> 237	< 3.93	> 237	< 3.93	> 237
CC(C)=CCc1c(O)cc(O)c2c1C(=O)c1c(O)c(Cl)c(C)c(Cl)c1OC2 [PESTALACHLORIDE B]	5.10	12.2 (≈ 4.99 µg/mL)	5.96	12.2 (≈ 4.99 µg/mL)	5.33	49 (≈ 20.1 µg/mL)
